Results pooled from the literature.
Target: Discoidin domain-containing receptor 2 (DDR2, Homo sapiens, UniProt Q16832)
One construct used (Q16832 22-855): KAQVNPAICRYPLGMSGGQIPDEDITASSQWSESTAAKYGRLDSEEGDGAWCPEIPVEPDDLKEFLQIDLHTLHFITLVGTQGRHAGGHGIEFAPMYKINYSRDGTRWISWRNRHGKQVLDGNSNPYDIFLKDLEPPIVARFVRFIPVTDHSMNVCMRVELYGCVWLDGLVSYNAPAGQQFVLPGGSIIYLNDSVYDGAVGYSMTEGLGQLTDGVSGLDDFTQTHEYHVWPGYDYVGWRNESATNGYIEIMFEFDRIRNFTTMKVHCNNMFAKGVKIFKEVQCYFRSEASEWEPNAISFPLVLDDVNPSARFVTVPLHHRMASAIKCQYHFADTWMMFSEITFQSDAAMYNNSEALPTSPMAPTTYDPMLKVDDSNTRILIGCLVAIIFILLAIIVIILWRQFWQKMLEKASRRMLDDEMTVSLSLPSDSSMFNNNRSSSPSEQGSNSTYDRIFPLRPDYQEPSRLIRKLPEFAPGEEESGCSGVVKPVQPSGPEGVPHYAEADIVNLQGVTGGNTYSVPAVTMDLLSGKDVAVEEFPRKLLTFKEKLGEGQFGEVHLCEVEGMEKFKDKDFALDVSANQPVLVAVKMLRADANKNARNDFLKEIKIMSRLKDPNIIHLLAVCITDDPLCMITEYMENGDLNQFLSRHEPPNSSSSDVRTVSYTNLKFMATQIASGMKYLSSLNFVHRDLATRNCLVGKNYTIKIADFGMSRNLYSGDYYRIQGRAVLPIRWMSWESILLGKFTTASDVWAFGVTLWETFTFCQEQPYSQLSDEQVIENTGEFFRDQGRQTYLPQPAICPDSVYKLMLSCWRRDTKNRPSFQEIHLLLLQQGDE

SMILES | effect on | technique | concentration | remaining binding [%]
O=C(Nc1c[nH]nc1C(=O)NC1CCNCC1)c1cc(F)cc(F)c1 | binding | competition with immobilised ligand | 1 µM | 94
CN(c1nccc(-c2cnn3ncccc23)n1)C1CC1 | binding | – | 1 µM | 100
Nc1cnc(N2CCc3cc(S(=O)(=O)Nc4c(F)cc(Cl)cc4F)cc(N4CCCC4=O)c32)nc1 | cell-free assay | competition with immobilised ligand | 1 µM | 100
COc1cnc(Nc2cccc(S(N)(=O)=O)c2)nc1N1CCN(c2ccccc2)C(=O)C1 | binding | competition with immobilised ligand | 1 µM | 100
C[C@@H]1CCN(c2nccc(-c3cnn4ncccc34)n2)C1 | binding | – | 1 µM | 66
CC(C)(O)c1cncc(-c2nc3ccc(F)cc3n2C2CC2)c1 | cell-free assay | competition with immobilised ligand | 1 µM | 100
FC(F)(F)Oc1cccc(-c2cnc3ccc(-c4ccncc4)nn23)c1 | cell-free assay | competition with immobilised ligand | 5 µM | 55
COc1ncc2cc3ccccc3nc2c1C#N | cell-free assay | competition with immobilised ligand | 5 µM | 94
CN(C)c1nccc(-c2cnn3ncccc23)n1 | binding | – | 1 µM | 100
O=C(Nc1cccnn1)N1CCC(=Cc2cccc(Oc3ccc(C(F)(F)F)cn3)c2)CC1 | cell-free assay | competition with immobilised ligand | 1 µM | 100
O=C(NCCCN1CCOCC1)c1ccc(Nc2ncc(Cl)c(-c3ccc(Cl)s3)n2)cc1 | binding | competition with immobilised ligand | 1 µM | 61
O=C(N[C@H]1CCCCC/C=C\C2C[C@@]2(C(=O)O)NC(=O)[C@@H]2C[C@@H](Oc3ccncc3)CN2C1=O)OC1CCCC1 (some centres unmarked) | cell-free assay | competition with immobilised ligand | 1 µM | 100
CC1CCCN1c1nccc(-c2cnn3ncccc23)n1 (centres unmarked) | binding | – | 1 µM | 100
c1cncc(-c2cccc(Nc3nccc(NC4CCCCC4)n3)c2)c1 | binding | competition with immobilised ligand | 10 µM | 86
O=C(c1ccc(Nc2nccc(-c3cc4ccccc4s3)n2)cc1)N1CCC(N2CCCC2)CC1 | binding | competition with immobilised ligand | 1 µM | 20
CN(CCCC(F)(F)F)c1nccc(-c2cnn3ncccc23)n1 | binding | – | 1 µM | 96
CC(C)CC(=O)N1CCc2nc(-c3ccc(Br)cc3)nc(N(C)Cc3ccccc3)c2C1 | cell-free assay | competition with immobilised ligand | 0.1 µM | 97
O=C(c1ccc(Nc2ncc(Cl)c(-c3ccc(Cl)s3)n2)cc1)N1CCC(N2CCCC2)CC1 | binding | competition with immobilised ligand | 1 µM | 33
O=c1nc(-c2ccccn2)sc2ccccc12 | cell-free assay | competition with immobilised ligand | 1 µM | 100
Cc1cnn2ncc(-c3ccnc(N(C)C)n3)c2c1 | binding | – | 1 µM | 69
